Measurements from ChEMBL document CHEMBL3351316, “Scaffold hopping approach on the route to selective tankyrase inhibitors” (Eur J Med Chem, 2014).
pIC50: −log10 of the molar value. The source made the active and inactive calls. The calls are words filed in the database; no cut-off is given here.

Columns and labels:
[1] = target: T1, Poly [ADP-ribose] polymerase tankyrase-1 (Homo sapiens, UniProt O95271); assay: Inhibition of GST-tagged human recombinant TNKS1 incubated for 1 hr using NAD+, biotinylated NAD+ and activated DNA by luminescence based assay
T1 sequence (O95271 whole entry): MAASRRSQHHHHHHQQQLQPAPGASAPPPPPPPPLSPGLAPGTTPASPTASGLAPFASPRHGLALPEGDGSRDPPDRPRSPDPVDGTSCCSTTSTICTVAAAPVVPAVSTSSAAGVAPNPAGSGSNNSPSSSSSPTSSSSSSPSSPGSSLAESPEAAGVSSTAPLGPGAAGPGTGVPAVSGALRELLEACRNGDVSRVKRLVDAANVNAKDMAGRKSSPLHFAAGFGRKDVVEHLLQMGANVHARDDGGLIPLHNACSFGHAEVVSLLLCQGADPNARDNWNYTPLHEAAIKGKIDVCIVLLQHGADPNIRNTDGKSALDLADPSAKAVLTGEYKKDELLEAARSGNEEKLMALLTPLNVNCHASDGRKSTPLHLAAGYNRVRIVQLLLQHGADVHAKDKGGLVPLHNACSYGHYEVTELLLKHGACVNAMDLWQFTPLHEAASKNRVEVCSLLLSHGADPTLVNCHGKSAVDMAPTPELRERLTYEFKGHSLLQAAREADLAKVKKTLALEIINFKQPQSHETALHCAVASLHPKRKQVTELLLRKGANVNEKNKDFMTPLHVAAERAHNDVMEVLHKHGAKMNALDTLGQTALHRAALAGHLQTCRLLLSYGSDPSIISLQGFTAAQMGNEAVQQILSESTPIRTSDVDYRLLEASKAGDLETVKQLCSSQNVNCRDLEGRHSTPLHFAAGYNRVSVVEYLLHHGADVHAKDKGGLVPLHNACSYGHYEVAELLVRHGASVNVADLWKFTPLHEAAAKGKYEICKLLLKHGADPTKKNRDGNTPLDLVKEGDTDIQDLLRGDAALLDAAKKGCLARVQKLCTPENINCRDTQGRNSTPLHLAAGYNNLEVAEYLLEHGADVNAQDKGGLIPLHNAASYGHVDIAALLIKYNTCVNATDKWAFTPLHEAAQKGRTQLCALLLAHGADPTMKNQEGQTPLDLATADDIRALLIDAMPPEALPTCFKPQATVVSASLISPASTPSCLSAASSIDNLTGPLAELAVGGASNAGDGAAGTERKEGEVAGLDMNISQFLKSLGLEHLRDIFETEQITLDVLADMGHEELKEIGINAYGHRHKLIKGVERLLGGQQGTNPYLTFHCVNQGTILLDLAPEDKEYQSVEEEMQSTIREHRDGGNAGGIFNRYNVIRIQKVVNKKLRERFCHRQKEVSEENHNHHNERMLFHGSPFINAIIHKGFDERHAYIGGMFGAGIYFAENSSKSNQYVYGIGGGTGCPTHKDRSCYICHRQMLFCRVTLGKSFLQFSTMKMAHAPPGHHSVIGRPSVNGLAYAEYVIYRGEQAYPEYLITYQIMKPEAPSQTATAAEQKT

[2] = system: RKO; assay: Growth inhibition of Wnt-negative human RKO cells at >10 uM; assay type: functional, cell-based
[3] = system: RKO; assay: Growth inhibition of Wnt-negative human RKO cells at 1 uM to 10 uM; assay type: functional, cell-based
[4] = target: T2, Protein mono-ADP-ribosyltransferase PARP3 (Homo sapiens) (UniProt Q9Y6F1); assay: Inhibition of human recombinant PARP3 at 10 uM incubated for 1 hr using NAD+, biotinylated NAD+ and activated DNA by luminescence based assay
T2 sequence (whole entry): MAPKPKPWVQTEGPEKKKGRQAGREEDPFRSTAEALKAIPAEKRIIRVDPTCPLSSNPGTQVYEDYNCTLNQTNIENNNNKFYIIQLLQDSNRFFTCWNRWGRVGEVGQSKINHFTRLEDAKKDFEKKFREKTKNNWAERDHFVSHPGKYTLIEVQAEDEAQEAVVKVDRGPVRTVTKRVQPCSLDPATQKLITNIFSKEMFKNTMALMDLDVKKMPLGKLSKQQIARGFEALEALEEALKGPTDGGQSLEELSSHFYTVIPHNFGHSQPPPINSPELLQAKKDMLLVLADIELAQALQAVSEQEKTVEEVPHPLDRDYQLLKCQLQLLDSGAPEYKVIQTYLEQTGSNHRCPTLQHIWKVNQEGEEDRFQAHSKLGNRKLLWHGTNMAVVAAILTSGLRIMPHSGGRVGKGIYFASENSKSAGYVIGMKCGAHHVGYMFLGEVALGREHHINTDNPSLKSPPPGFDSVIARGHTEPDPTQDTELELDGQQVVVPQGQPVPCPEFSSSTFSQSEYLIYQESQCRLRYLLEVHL
In short: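 Recombinant PARP enzyme reactions were run in duplicate for 1 h at rt on histone-coated plates in Tris·HCl pH 8.0 buffer with NAD+, biotinylated NAD+ and activated DNA. Detection used streptavidin-HRP for 30 min at rt, then a chemiluminescent developer. % inhibition = 100 − % activity, scaled between the no-compound (100%) and no-enzyme (0%) signals.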

CC(C)(C)c1ccc(-c2nc3c(sc4ccccc43)c(=O)[nH]2)cc1
pIC50 [1]: 7.67
growth inhibition (GI) [2]: Active
growth inhibition (GI) [3]: inactive
inhibition [4]: 1%
